Here are results for 28 compounds from ChEMBL document CHEMBL1127560, “Tyrosine kinase inhibitors. 3. Structure-activity relationships for inhibition of protein tyrosine kinases by nuclear-substituted derivatives of 2,2'-dithiobis(1-methyl-N-phenyl-1H-indole-3-carboxamide)” (J Med Chem, 1994).

Structures are written as SMILES.

For assay [1], the target named is Epidermal growth factor receptor (Homo sapiens, UniProt P00533). Kind of assay: Inhibition of tyrosine phosphorylation activity of the epidermal growth factor receptor (EGFR) tyrosine kinase from human A-431 carcinoma cell-shed membrane vesicles.
Epidermal growth factor receptor (Homo sapiens, UniProt P00533), sequence (P00533 whole entry): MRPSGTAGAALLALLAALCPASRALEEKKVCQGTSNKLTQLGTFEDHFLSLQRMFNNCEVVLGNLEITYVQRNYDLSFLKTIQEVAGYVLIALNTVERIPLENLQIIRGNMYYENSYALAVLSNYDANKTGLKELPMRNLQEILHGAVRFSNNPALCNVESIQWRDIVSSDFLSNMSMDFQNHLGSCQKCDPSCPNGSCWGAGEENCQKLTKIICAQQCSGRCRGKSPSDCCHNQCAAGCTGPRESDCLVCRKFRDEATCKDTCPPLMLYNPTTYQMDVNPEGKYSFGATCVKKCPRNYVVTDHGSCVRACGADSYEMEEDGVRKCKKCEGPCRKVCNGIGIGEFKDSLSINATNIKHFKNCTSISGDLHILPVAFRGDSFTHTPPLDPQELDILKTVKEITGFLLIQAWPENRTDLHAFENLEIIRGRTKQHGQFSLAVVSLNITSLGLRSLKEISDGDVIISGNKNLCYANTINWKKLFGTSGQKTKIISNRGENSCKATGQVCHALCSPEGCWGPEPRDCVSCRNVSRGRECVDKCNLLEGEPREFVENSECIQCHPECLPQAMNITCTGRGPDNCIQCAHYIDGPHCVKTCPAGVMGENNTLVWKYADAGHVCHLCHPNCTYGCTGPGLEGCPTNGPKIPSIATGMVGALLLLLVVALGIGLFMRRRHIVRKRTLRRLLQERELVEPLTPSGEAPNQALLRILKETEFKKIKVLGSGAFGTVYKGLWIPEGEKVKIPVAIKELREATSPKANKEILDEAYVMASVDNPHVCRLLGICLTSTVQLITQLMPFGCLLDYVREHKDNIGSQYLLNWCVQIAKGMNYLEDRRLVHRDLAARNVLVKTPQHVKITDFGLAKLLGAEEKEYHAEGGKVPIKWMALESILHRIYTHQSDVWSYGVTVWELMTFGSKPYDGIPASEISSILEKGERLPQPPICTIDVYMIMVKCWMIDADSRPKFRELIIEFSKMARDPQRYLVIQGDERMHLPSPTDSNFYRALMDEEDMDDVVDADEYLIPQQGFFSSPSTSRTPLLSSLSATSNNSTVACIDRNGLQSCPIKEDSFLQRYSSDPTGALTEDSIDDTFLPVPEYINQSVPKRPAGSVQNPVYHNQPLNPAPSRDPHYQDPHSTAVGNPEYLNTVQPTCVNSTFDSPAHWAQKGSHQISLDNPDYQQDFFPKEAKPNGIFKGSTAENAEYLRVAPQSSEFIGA
In the next assay the test system is Swiss 3T3 (Mus musculus). Kind of assay: Inhibition of Swiss 3T3 Mouse fibroblast proliferation.
The target of assay [2] is Platelet-derived growth factor receptor (Mus musculus, UniProt P05622+P26618). Kind of assay: Inhibition of PDGF receptor autophosphorylation in mouse fibroblasts. It is filed as protein-complex assay. The method, boiled down: (§1)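 Confluent Swiss 3T3 fibroblasts were pretreated 2 h with graded compound concentrations, then stimulated 5 min with EGF or PDGF. Monolayers were lysed in boiling Laemmli buffer and resolved on 4–20% SDS gels. Blots were probed with antiphosphotyrosine antibody (1 μg/mL) and [¹²⁵I]protein A, and receptor autophosphorylation was quantified by densitometry. IC50 is 50% inhibition of autophosphorylation.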

Assay [3] deals with Epidermal growth factor receptor (Mus musculus, UniProt Q01279). In words: Inhibition of epidermal growth factor receptor (EGFR-mediated tyrosine autophosphorylation in mouse fibroblasts. The method, boiled down:
as §1

The test system of another assay is KG-1. In words: Inhibition of kg1A acute myelogenous leukemia cell proliferation. It is filed as functional, cell-based. As to conditions: Homo sapiens. In outline: (§2)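 Cells kept in dMEM/F12 (50:50) with 10% fetal bovine serum. 2 × 10⁴ cells were seeded into wells holding compound dilutions in DMSO and exposed for 72 h at 37 °C under 5% CO₂. Growth was read by electronic cell count. IC50 is the concentration giving 50% growth inhibition, as the mean of two separate duplicate determinations.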

The test system of a further assay is A-431. Kind of assay: Inhibition of A431 human epidermoid carcinoma cell proliferation. It counts as functional, cell-based. The method, boiled down: as §2
Another assay concerns K562. Kind of assay: Inhibition of K562 chronic myelogenous leukemia cell proliferation. It counts as functional, cell-based. As to conditions: Homo sapiens. In outline:
as §2

Epidermal growth factor receptor (Mus musculus, UniProt Q01279), sequence (Q01279 whole entry): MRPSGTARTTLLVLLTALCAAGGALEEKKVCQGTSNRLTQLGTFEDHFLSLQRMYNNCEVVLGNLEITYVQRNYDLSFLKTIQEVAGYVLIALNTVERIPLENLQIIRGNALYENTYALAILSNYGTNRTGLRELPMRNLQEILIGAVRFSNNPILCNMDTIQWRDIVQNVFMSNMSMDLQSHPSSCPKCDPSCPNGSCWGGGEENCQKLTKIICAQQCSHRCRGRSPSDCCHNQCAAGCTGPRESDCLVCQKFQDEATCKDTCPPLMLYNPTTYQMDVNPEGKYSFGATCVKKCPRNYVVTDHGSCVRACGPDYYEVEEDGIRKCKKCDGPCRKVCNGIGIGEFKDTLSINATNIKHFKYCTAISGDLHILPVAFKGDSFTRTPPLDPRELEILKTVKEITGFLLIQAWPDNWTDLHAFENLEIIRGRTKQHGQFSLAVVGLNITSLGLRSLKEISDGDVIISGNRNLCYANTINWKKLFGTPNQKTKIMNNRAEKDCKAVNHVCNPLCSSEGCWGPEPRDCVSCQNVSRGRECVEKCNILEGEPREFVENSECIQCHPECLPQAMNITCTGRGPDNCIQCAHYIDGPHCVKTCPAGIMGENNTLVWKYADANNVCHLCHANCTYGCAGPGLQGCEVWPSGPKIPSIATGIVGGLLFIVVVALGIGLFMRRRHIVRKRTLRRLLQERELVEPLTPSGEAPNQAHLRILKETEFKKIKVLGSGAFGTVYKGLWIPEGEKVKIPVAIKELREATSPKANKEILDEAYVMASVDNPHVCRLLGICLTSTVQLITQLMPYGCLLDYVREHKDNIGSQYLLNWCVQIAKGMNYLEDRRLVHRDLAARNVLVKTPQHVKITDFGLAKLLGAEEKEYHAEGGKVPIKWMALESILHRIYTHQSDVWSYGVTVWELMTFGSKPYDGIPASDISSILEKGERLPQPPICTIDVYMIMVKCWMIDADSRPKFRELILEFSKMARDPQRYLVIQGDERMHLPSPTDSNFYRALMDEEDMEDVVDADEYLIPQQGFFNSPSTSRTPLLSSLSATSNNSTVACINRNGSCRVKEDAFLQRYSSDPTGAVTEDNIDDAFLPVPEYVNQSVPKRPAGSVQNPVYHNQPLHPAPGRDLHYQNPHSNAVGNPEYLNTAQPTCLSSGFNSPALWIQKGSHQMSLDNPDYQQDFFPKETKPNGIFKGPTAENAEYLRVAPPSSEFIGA

A word on the IC50: it is the concentration that gives 50% inhibition. High values mean lower potency, low ones higher potency. `CC(=O)Oc1cccc2c(C(=O)Nc3ccccc3)c(SSc3c(C(=O)Nc4ccccc4)c4cccc(OC(C)=O)c4n3C)n(C)c12` returned an IC50 in assay [1] of 9.9 µM.
`Cn1c(SSc2c(C(=O)Nc3ccccc3)c3cccc(Cl)c3n2C)c(C(=O)Nc2ccccc2)c2cccc(Cl)c21` returned an IC50 in assay [1] of more than 100 µM.
As to `Cc1cccc2c1c(C(=O)Nc1ccccc1)c(SSc1c(C(=O)Nc3ccccc3)c3c(C)cccc3n1C)n2C`, the results for the IC50 (in the assay on Swiss 3T3 (Mus musculus); in assay [1]) were 4 µM and more than 100 µM, respectively.
Take `COc1cccc2c(C(=O)Nc3ccccc3)c(SSc3c(C(=O)Nc4ccccc4)c4cccc(OC)c4n3C)n(C)c12`: the IC50 in the assay on Swiss 3T3 (Mus musculus) is 24 µM; in assay [2], more than 100 µM; in assay [3], more than 100 µM.
Turning to `Cn1c(SSc2c(C(=O)Nc3ccccc3)c3cc(O)ccc3n2C)c(C(=O)Nc2ccccc2)c2cc(O)ccc21`, the IC50 in assay [1] worked out at 40.5 µM.
On the same count and under the same terms, then `Cn1c(SSc2c(C(=O)Nc3ccccc3)c3c(Cl)cccc3n2C)c(C(=O)Nc2ccccc2)c2c(Cl)cccc21`, with 100 µM.
As to `COc1cccc2c1c(C(=O)Nc1ccccc1)c(SSc1c(C(=O)Nc3ccccc3)c3c(OC)cccc3n1C)n2C`, the IC50 was 1.9 µM in the assay on Swiss 3T3 (Mus musculus) and more than 100 µM in assay [1].
In the same order, the values of `COc1ccc2c(c1)c(C(=O)Nc1ccccc1)c(SSc1c(C(=O)Nc3ccccc3)c3cc(OC)ccc3n1C)n2C` are 20 µM and more than 100 µM.
In assay [1], `Cn1c(SSc2c(C(=O)Nc3ccccc3)c3ccc(Cl)cc3n2C)c(C(=O)Nc2ccccc2)c2ccc(Cl)cc21` yielded an IC50 of more than 100 µM.
As for `Cn1c(SSc2c(C(=O)Nc3ccccc3)c3ccccc3n2C)c(C(=O)Nc2ccccc2)c2ccccc21`, the half-maximal inhibitory concentration (IC50) was 12 µM in the assay with Swiss 3T3 (Mus musculus); 12 µM in the assay with KG-1; 10 µM in assay [1]; more than 100 µM in assay [2]; 14 µM with A-431; more than 100 µM in assay [3]. In addition, the 50% inhibitory concentration (IC50) in the assay on K562 worked out at 18 µM.
The compound `CC(=O)Oc1cccc2c1c(C(=O)Nc1ccccc1)c(SSc1c(C(=O)Nc3ccccc3)c3c(OC(C)=O)cccc3n1C)n2C` showed an IC50 in assay [1] of 20 µM.
With `Cc1ccc2c(c1)c(C(=O)Nc1ccccc1)c(SSc1c(C(=O)Nc3ccccc3)c3cc(C)ccc3n1C)n2C`, the IC50 in the assay with Swiss 3T3 (Mus musculus) was 22 µM; in assay [1], more than 100 µM.
On to `COc1ccc2c(C(=O)Nc3ccccc3)c(SSc3c(C(=O)Nc4ccccc4)c4ccc(OC)cc4n3C)n(C)c2c1`, for which the IC50 in the assay with Swiss 3T3 (Mus musculus) was 17 µM; in assay [2], more than 100 µM.
Consider `Cn1c(SSc2c(C(=O)Nc3ccccc3)c3cc(C(F)(F)F)ccc3n2C)c(C(=O)Nc2ccccc2)c2cc(C(F)(F)F)ccc21`, for which the IC50 in assay [1] was more than 100 µM.
On the same count and under the same terms, for `CN1C(=S)C(C(=O)Nc2ccccc2)c2cc(Cl)ccc21` (centres undefined) the value was more than 100 µM.
Turning to `CN1C(=S)C(C(=O)Nc2ccccc2)c2ccccc21` (centres undefined), the IC50 in the assay on Swiss 3T3 (Mus musculus) is 64 µM; in the assay on KG-1, 38 µM; in assay [2], 17 µM; with A-431 it was 15 µM; in assay [3] it was more than 100 µM; with K562 it was 32 µM.
Consider `CN1C(=S)C(C(=O)Nc2ccccc2)c2cccnc21` (centres undefined), for which the IC50 in assay [1] was more than 100 µM.
Take `Cn1c(SSc2c(C(=O)Nc3ccccc3)c3cccnc3n2C)c(C(=O)Nc2ccccc2)c2cccnc21`: the IC50 with Swiss 3T3 (Mus musculus) was 10 µM; in assay [2] it was more than 25 µM; in assay [3], more than 25 µM.
As to `Cn1c(SSc2c(C(=O)Nc3ccccc3)c3cccc(O)c3n2C)c(C(=O)Nc2ccccc2)c2cccc(O)c21`, in assay [1], 100 µM corresponded to half-maximal inhibition (IC50).
In the case of `CN1C(=S)C(C)(C(=O)Nc2ccccc2)c2ccccc21` (centres undefined), the IC50 in assay [1] is more than 100 µM.
Same read-out and setting: for `Cn1c(SSc2c(C(=O)Nc3ccccc3)c3cc(F)ccc3n2C)c(C(=O)Nc2ccccc2)c2cc(F)ccc21` the value was more than 100 µM.
On the same count and under the same terms, for `CC(=O)Oc1ccc2c(C(=O)Nc3ccccc3)c(SSc3c(C(=O)Nc4ccccc4)c4ccc(OC(C)=O)cc4n3C)n(C)c2c1` the value was more than 100 µM; for `Cc1cccc2c(C(=O)Nc3ccccc3)c(SSc3c(C(=O)Nc4ccccc4)c4cccc(C)c4n3C)n(C)c12`, more than 100 µM.
On the same count and under the same terms, for `Cn1c(SSCc2ccccc2)c(C(=O)Nc2ccccc2)c2ccccc21` the value was more than 100 µM; for `Cn1c(SSc2c(C(=O)Nc3ccccc3)c3cc([N+](=O)[O-])ccc3n2C)c(C(=O)Nc2ccccc2)c2cc([N+](=O)[O-])ccc21`, 5 µM.
As for `Cc1ccc2c(C(=O)Nc3ccccc3)c(SSc3c(C(=O)Nc4ccccc4)c4ccc(C)cc4n3C)n(C)c2c1`, the IC50 in the assay on Swiss 3T3 (Mus musculus) is 96 µM; in assay [1] it was more than 100 µM.
On to `Cn1c(SSc2ccccc2)c(C(=O)Nc2ccccc2)c2ccccc21`, for which the half-maximal inhibitory concentration (IC50) in assay [1] was more than 100 µM.
Compound `CSc1c(C(=O)Nc2ccccc2)c2ccccc2n1C` displayed an IC50 in assay [1] of more than 100 µM.
